Compound activity as filed in PubChem.
TRPC4 agonist – activators of mouse TRPC4 channel | 310,000 compounds, 0.49% hits | Q9QUQ5 | HEK293 TRPC4beta/mu-opioid, Fluo4 calcium fluorescence; active compounds read high | B-score at 10 µM | AID 2237;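 active means B-score above 5 SD of library B-scores, and initial fluorescence ratio not above library mean plus 5 SD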;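 further: positive B-score marks a calcium rise read as TRPC4 activation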
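Assay system: HEK293 stable line with TRPC4beta plus mu-opioid receptor. Times: dye 45 min RT, read 110 s. Measured by: kinetic Fluo4 calcium fluorescence. Measure: B score of integrated ratio. Controls: assay buffer as low control, maximal DAMGO as high control.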
TRPC4 potent – TRPC4 (mouse) allosteric potentiation; HEK293 TRPC4beta/mu-opioid, DAMGO EC20, Fluo-4 Ca2+ flux; active compounds read high; B-score at 10 µM; 310,000 compounds, 0.42% hits; AID 2227;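 active means B-score of calcium response area above 5 SD of library B-scores, with initial fluorescence ratio within 5 SD of library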
Kir21 inh – inhibitors of mouse Kir2.1 inward-rectifier potassium channel; P35561; HEK293-Kir2.1, FluxOR thallium flux fluorescence; active compounds read low; B-score at 10 µM; 310,000 compounds, 0.85% hits; AID 1672;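 active means fluorescence ratio B-score at or below minus 3 SD of library scores, with starting-brightness B-score within 2 SD, cut at about -4.2 in these data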;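 further: channel flux triggered by added potassium and thallium sulfate stimulus; B-score of peak minus minimum fluorescence over baseline after thallium stimulus; more negative B-score means stronger Kir2.1 block with less thallium influx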
Target sequence (P35561 whole entry, looked up): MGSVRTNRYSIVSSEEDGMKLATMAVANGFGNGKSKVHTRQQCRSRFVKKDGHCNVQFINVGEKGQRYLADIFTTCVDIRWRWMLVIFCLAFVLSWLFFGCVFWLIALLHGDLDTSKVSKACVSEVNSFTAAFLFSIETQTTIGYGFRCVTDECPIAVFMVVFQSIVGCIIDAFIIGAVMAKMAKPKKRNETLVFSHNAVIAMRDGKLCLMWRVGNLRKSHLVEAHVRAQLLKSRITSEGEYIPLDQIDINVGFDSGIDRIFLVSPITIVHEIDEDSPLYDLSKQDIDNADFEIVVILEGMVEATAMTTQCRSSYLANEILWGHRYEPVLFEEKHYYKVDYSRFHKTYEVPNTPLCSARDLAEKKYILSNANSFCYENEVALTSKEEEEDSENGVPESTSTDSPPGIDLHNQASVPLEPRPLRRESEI
TRPC6 activator – activators of mouse TRPC6 channel. Q61143. HEK293-TRPC6 membrane potential dye fluorescence; active compounds read high. B-score at 10 µM. 310,000 compounds, 0.13% hits. AID 2550;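 active means B-score of the integrated fluorescence ratio above library mean plus 3 SD, and starting fluorescence ratio within library mean plus 5 SD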;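 further: higher score means more depolarization so channel activation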
TRPC6 inhibitor – inhibitors of mouse TRPC6 channel. Q61143. HEK293-TRPC6, membrane potential dye, ACh-evoked depolarization; active compounds read low. B-score at 10 µM. 310,000 compounds, 1.1% hits;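 active means B-score under library mean minus 3 SD, initial fluorescence not abnormally high, positive integrated signal ratio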;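 further: B-score derived from integrated fluorescence ratio over the kinetic read; more negative B-score means stronger inhibition of depolarization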
TRPC4 block – inhibitors of mouse TRPC4 channel; Q9QUQ5; HEK293 TRPC4beta/mu-opioid, DAMGO-evoked Fluo4 calcium flux; active compounds read low; B-score at 10 µM; 300,000 compounds, 0.39% hits; AID 2247;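 active means B-score over 3 SD under the library average, no early fluorescence shift, positive overall ratio signal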
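Assay system – HEK293 line stably carrying TRPC4beta and mu-opioid receptor · Doses – single dose · Detection – Fluo4 calcium-dye fluorescence, kinetic read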
TRPC4 sel inh 2 – second selectivity test of TRPC6 inhibitors: effect on mouse TRPC4; shares compounds with TRPC6 inhibitor; HEK293 TRPC4/MOR, membrane potential dye fluorescence; channel activated by saturating DAMGO dose; inhibition, % at 10 µM; 920 compounds, 42% hits; AID 2776;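 active means compounds whose fluorescence signal differed from control wells by over 3 SD, either direction, in both duplicate plates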
TRPC4 spec – tests whether TRPC6 inhibitors also affect mouse TRPC4 | shares compounds with TRPC6 inhibitor | HEK293 TRPC4/mu-opioid, membrane potential fluorescence | activity change, negative = inhibition, % at 10 µM | 920 compounds, 61% hits | AID 2777;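 active means rise or fall in signal beyond 3 SD of buffer-only wells in both replicate plates, either sign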;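 further: integrated kinetic ratio of fluorescence range over baseline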
HEK293 MPD ctr 2-1 – second check of TRPC6 inhibitor effects in parental HEK293 cells; shares compounds with TRPC6 inhibitor; parental HEK293 membrane potential dye fluorescence; maximal acetylcholine challenge after compound addition; signal change vs control, % at 10 µM; 920 compounds, 31% hits; AID 2779;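 active means membrane potential signal moving either way by over 3 SD of the maximum-effect control, in both duplicate plates, meaning non-specific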
HEK293 MPD ctr-1 – parental HEK293 nonspecific activity of TRPC6 inhibitors; parental HEK293 membrane potential dye fluorescence; 920 compounds, 60% hits; shares compounds with TRPC6 inhibitor; membrane potential signal change, % at 10 µM;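 active means membrane potential signal shifting up or down by more than 3 SD of buffer-only wells, on both duplicate plates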
HEK293 MPD ctr-2 – checks TRPC6 modulator effects in parental HEK293 cells; shares compounds with TRPC6 inhibitor; membrane potential dye fluorescence; membrane potential signal change, % at 10 µM; 2,400 compounds, 51% hits; AID 488924;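 active means membrane potential signal moves up or down beyond 5 SD from buffer-only wells, on both duplicate plates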
HEK293 MPD ctr 2-2 – second counter-screen for TRPC6 modulators: effect in parental HEK293 cells; 2,400 compounds, 14% hits; inhibition, % at 10 µM; AID 488926; membrane potential dye fluorescence; after compound, maximal acetylcholine stimulation; shares compounds with TRPC6 inhibitor;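 active means membrane potential signal drops by more than 5 SD from the mean control signal, in both duplicate plates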
TRPC4 ctr mod – tests whether TRPC6 modulators also affect mouse TRPC4; shares compounds with TRPC6 inhibitor; percent change from control (negative = decrease, positive = increase), % at 10 µM; 2,400 compounds, 69% hits; HEK293 TRPC4/mu-opioid, membrane potential fluorescence;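 active means membrane potential signal moved up or down beyond 5 SD of buffer control wells, in both duplicate plates, actives on both sides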
TRPC4/MOR inh 2 – second check of whether TRPC6 modulators also affect mouse TRPC4; inhibition, % at 10 µM; AID 488928; HEK293 TRPC4/mu-opioid, membrane potential dye fluorescence; stimulated with maximal-effect DAMGO; shares compounds with TRPC6 inhibitor; 2,400 compounds, 55% hits;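 active means drop in membrane potential signal beyond 5 SD of the control wells in both duplicate plates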;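 further: TRPC4 counter screen for TRPC6 hits run under conditions tuned for TRPC6 not TRPC4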
TRPC6 block conf – mouse TRPC6 inhibitor confirmation. shares compounds with TRPC6 inhibitor. HEK293-TRPC6, membrane potential dye, ACh-evoked depolarization. inhibition, % at 10 µM. 3,300 compounds, 43% hits. AID 488960;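 active means fluorescence ratio falls more than 5 SD below the full-stimulation control mean, in both duplicate runs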;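 further: integrated fluorescence ratio of peak minus minimum over baseline after agonist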
TRPC6 act confirm – mouse TRPC6 activator confirmation. shares compounds with TRPC6 inhibitor. HEK293-TRPC6 membrane potential dye fluorescence, FDSS. activation, % at 10 µM. 2,800 compounds, 11% hits. AID 488961;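 active means ratio signal rise beyond 5 SD above unstimulated control wells' mean, seen in both duplicate runs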
Each line names hits and unclear results; the compound was inactive in the other large screens (follow-up assays come after a bar, where shown). A selection: hits, their analogues and other compounds. The true share with any hit is near 2.9%.

Oc1ccc(C[C@@H]2CNCCN2CCc2cccc(F)c2)cc1	none
Cc1cccc(C)c1N1CCN(c2n[nH]c(N)n2)CC1	none
COC(=O)CC(N)c1ccc(OC)c2ccccc12 (stereo unspecified)	TRPC6 inhibitor -5.3 | HEK293 MPD ctr-2 inactive | HEK293 MPD ctr 2-2 inactive | TRPC4 ctr mod inactive | TRPC4/MOR inh 2 inactive | TRPC6 block conf inactive | TRPC6 act confirm inactive
c1ccc(CN2C3=NCCCN3c3ccccc32)cc1	none
O=C(NC1CCCC1)C(c1ccncc1)N(CCCN1CCOCC1)C(=O)c1ccc(-c2ccccc2)[nH]1 (stereo unspecified)	TRPC6 inhibitor -5.1 | HEK293 MPD ctr-2 inactive | HEK293 MPD ctr 2-2 inactive | TRPC4 ctr mod inactive | TRPC4/MOR inh 2 36% | TRPC6 block conf inactive | TRPC6 act confirm inactive
CN(CCCNC(=O)c1cccn2c(=O)c3ccccc3nc12)Cc1ccccc1	TRPC6 inhibitor -6.28 | HEK293 MPD ctr-2 -135.5% | HEK293 MPD ctr 2-2 inactive | TRPC4 ctr mod -32.5% | TRPC4/MOR inh 2 62.0% | TRPC6 block conf 46.0% | TRPC6 act confirm inactive
Cc1c(C=O)c2ccccn2c1C(=O)c1cccc([N+](=O)[O-])c1	none
Cc1ccc(C(=O)Nc2ccc(N3CCN(C)CC3)cc2)cc1C	TRPC6 inhibitor -6.07 | HEK293 MPD ctr-2 inactive | HEK293 MPD ctr 2-2 inactive | TRPC4 ctr mod -15.0% | TRPC4/MOR inh 2 44.5% | TRPC6 block conf 41.5% | TRPC6 act confirm inactive
CC(C)NC(=O)CCCOc1ccc(Cl)cc1Cl	none
CCCCCCCCCC(=O)N[C@H](CN1CCOCC1)[C@H](O)c1ccccc1	none
COc1ccccc1CCNC(=O)C(=O)Nc1cc2c3c(c1)CC(=O)N3CCC2	none
COc1ccc(C(=O)C2CCCN(Cc3cccn3-c3nccs3)C2)cc1OC (stereo unspecified)	TRPC6 inhibitor -5.25 | HEK293 MPD ctr-2 inactive | HEK293 MPD ctr 2-2 inactive | TRPC4 ctr mod inactive | TRPC4/MOR inh 2 68.5% | TRPC6 block conf inactive | TRPC6 act confirm inactive
CCOC(=O)NNC(=O)C1CCC(C)CC1 (stereo unspecified)	none
CCN1CCN(c2cc(C)c3cc(NC(=O)c4cccs4)ccc3n2)CC1	TRPC6 inhibitor -5.33 | HEK293 MPD ctr-2 inactive | HEK293 MPD ctr 2-2 inactive | TRPC4 ctr mod inactive | TRPC4/MOR inh 2 inactive | TRPC6 block conf inactive | TRPC6 act confirm inactive
CCn1nccc1C(=O)Nc1nc2ccccc2n1CCN1CCCCC1	TRPC6 inhibitor -6.8 | TRPC4 sel inh 2 68% | TRPC4 spec -11% | HEK293 MPD ctr 2-1 inactive | HEK293 MPD ctr-1 inactive | TRPC6 block conf inactive | TRPC6 act confirm inactive
CC(=O)c1cc2c(cc1NC(=O)c1cnc(C)cn1)OCO2	TRPC6 inhibitor -11 | TRPC4 sel inh 2 74% | TRPC4 spec -28% | HEK293 MPD ctr 2-1 inactive | HEK293 MPD ctr-1 -412% | TRPC6 block conf inactive | TRPC6 act confirm inactive
NS(=O)(=O)c1ccc(CCNC(=O)CC(c2ccccc2)c2ccccc2)cc1	none
CCN(CC)CCCNC(=O)C1CCC(CNS(=O)(=O)c2c(C)cc(C)cc2C)CC1 (stereo unspecified)	none
COc1cccc2c(C)cc(N3CCCCCC3)nc12	TRPC6 inhibitor -9.4 | HEK293 MPD ctr-2 -262% | HEK293 MPD ctr 2-2 inactive | TRPC4 ctr mod -47% | TRPC4/MOR inh 2 86% | TRPC6 block conf 46% | TRPC6 act confirm inactive
COc1cccc(CNc2nc3ccccc3n2CCN2CCCCC2)c1	TRPC6 inhibitor -6.1 | HEK293 MPD ctr-2 inactive | HEK293 MPD ctr 2-2 inactive | TRPC4 ctr mod inactive | TRPC4/MOR inh 2 56% | TRPC6 block conf 35% | TRPC6 act confirm inactive
COC(=O)c1sccc1NC(=O)c1c(Cl)cnn1C	none
Fc1ccccc1-c1nc(NCCCN2CCOCC2)c2ccccc2n1	TRPC6 inhibitor -5.1 | HEK293 MPD ctr-2 -272% | HEK293 MPD ctr 2-2 inactive | TRPC4 ctr mod -47% | TRPC4/MOR inh 2 55% | TRPC6 block conf 52% | TRPC6 act confirm inactive
CC1CC(O)(CC(O)(c2ccccc2)c2ccccc2)C(C)CN1C (stereo unspecified)	none
CSCc1ccc(C(=O)Nc2cccc(C)c2C)cc1	none
COc1ccc(CNc2ccc(Cl)cc2)cc1Cn1ccnc1	Kir21 inh -4.3, TRPC6 inhibitor -5.2 | HEK293 MPD ctr-2 inactive | HEK293 MPD ctr 2-2 inactive | TRPC4 ctr mod inactive | TRPC4/MOR inh 2 56% | TRPC6 block conf inactive | TRPC6 act confirm inactive
Cc1cccc(S(=O)(=O)NNC(=O)c2sc(C)nc2C)c1	none
COc1ccccc1C(C)NCC(=O)NCc1ccc(C)cc1 (stereo unspecified)	none
COc1ccc(-n2cc(CNC3CCC(O)CC3)c(-c3cccc(F)c3)n2)cc1 (stereo unspecified)	TRPC6 inhibitor -8.29 | TRPC4 sel inh 2 inactive | TRPC4 spec inactive | HEK293 MPD ctr 2-1 inactive | HEK293 MPD ctr-1 inactive | TRPC6 block conf inactive | TRPC6 act confirm inactive
O=C1NC(=Nc2ccccc2Cl)S/C1=C\c1cccc([N+](=O)[O-])c1O	TRPC6 inhibitor -6 | HEK293 MPD ctr-2 inactive | HEK293 MPD ctr 2-2 inactive | TRPC4 ctr mod -12% | TRPC4/MOR inh 2 65% | TRPC6 block conf inactive | TRPC6 act confirm inactive
O=C(Nc1cccc(Br)c1)c1ccc(OC2CSC2)cc1	none
